Activity calls are given as the source filed them. The rule behind the calls is not given here.
Key:
[1] = Selectivity index, ratio of CC50 for cytotoxicity against human HEK-293T cells to IC50 for antiviral activity against Influenza A virus A/WSN/33(H1N1) […] cells; type: toxicity, cell-based; conditions: read-out: Ratio CC50/IC50
[2] = Cytotoxicity against human HEp-2 cells assessed as reduction in cell viability after 48 hrs by MTS assay; type: cell-based
[3] = Selectivity index, ratio of CC50 for cytotoxicity against human HEp-2 cells to IC50 for antiviral activity against RSV Long expressing mGFP infected in HEp-2 cells; type: toxicity, cell-based; conditions: read-out: Ratio CC50/IC50
HEK-293T = assay: Cytotoxicity against human HEK-293T cells assessed as reduction in cell viability after 48 hrs by CCK-8 assay; type: cell-based
How it was run: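 Cytotoxicity in 293T cells in 96-well plates incubated with compounds at six concentrations (top 200) for 48 h. CCK-8 solution added and OD read at 450 nm. DMSO-only cells served as control.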

[4] = tested on: Respiratory syncytial virus; assay: Antiviral activity against RSV Long expressing mGFP infected in HEp-2 cells assessed as reduction in viral replication after 48 hrs by MTS assay; type: functional, organism-based; conditions: human respiratory syncytial virus, HEp-2, 48 h
How it was run: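 HEp-2 cells plated in 96-well plates; after 24 h, virus alone or virus plus compound added; 48 h incubation. MTS (2 mg/ml) added for 3 h at 37 °C, 5% CO2; absorbance read at 490 nm. Controls were mock-treated cells (uninfected, or infected without compound), with cell activity set as 100%.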

Influenza A virus [5] = assay: Antiviral activity against Influenza A virus A/WSN/33(H1N1) infected in human HEK-293T cells assessed as inhibition of viral replication after 48 hrs by CCK-8 assay; type: functional, organism-based; conditions: A/WSN/1933(H1N1)
Influenza A virus [6] = assay: Antiviral activity against Influenza A virus A/WSN/33(H1N1) infected in human HEK-293T cells assessed as inhibition of viral replication at 10 uM after 48 hrs by CCK-8 assay relative to control; type: functional, A/WSN/1933(H1N1); set-up: scale not given: the % may be the effect or the level left
[7] = (§1) Inhibition of Influenza A virus A/WSN/33(H1N1) RNA polymerase expressed in HEK-293T cells after 24 hrs by dual luciferase reporter gene assay; type: cell-based, HEK293T
How it was run: (§2)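 HEK293T cells transfected with pCAGGS plasmids for PB2, PB1, PA and NP, plus a pol-driven firefly luciferase reporter and SV40-Renilla, with or without compound at the indicated concentrations. vRNA transcription read as firefly and Renilla luciferase at 24 h post-transfection.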

HEK293T = assay: as §1; type: cell-based; how it was run: as §2
Influenza A virus [8] = assay: Antiviral activity against Influenza A virus A/WSN/33(H1N1) infected in human A549 cells assessed as inhibition of viral replication at 10 uM after 2 to 6 hrs; type: functional, organism-based; conditions: A/WSN/1933(H1N1), time 2-6 hrs
Influenza A virus [9] = assay: Potency index, ratio of ribavirin IC50 to test compound IC50 for antiviral activity against Influenza A virus A/WSN/33(H1N1) infected in human HEK-293T cells; type: functional, A/WSN/1933(H1N1)
[10] = tested on: Respiratory syncytial virus; assay: Potency index, ratio of ribavirin IC50 to test compound IC50 for antiviral activity against RSV Long expressing mGFP infected in HEp-2 cells; type: functional

SMILES: NC(=O)c1ncn([C@@H]2O[C@H](CO)[C@@H](O)[C@H]2O)n1 [RIBAVIRIN]
- selectivity ratio [1]: > 6.51
- CC50 at 48 h [2]: 3040 µM
- selectivity ratio [3]: 175
- IC50 (HEK-293T): > 100 µM
- IC50 [4]: 17.3 µM

SMILES: O=C(COc1cccc2ccc(N3CCCC3)nc12)NCc1ccccc1
- IC50 (Influenza A virus [5]): 13.3 µM
- selectivity ratio [1]: > 7.5
- CC50 at 48 h [2]: 540 µM
- selectivity ratio [3]: 9.68
- IC50 (HEK-293T): > 100 µM
- IC50 [4]: 55.8 µM

SMILES: O=C(COc1cccc2ccc(N3CCCC3)nc12)NC12CC3CC(CC(C3)C1)C2
- IC50 (Influenza A virus [5]): 11.5 µM
- selectivity ratio [1]: > 8.73
- IC50 (HEK-293T): > 100 µM

SMILES: O=C(COc1cccc2ccc(N3CCCC3)nc12)NCc1ccccc1Br
- CC50 at 48 h [2]: 312 µM
- selectivity ratio [3]: 1.71
- IC50 [4]: 182 µM

SMILES: c1cc(OCCCCN2CCOCC2)c2nc(N3CCCC3)ccc2c1
- CC50 at 48 h [2]: 691 µM
- selectivity ratio [3]: 59.6
- IC50 [4]: 11.6 µM

SMILES: O=C(COc1cccc2ccc(Cl)nc12)NCc1ccccc1
- CC50 at 48 h [2]: 528 µM
- selectivity ratio [3]: 25.6
- IC50 [4]: 20.7 µM

SMILES: O=C(COc1cccc2ccc(N3CCOCC3)nc12)NCc1ccccc1
- CC50 at 48 h [2]: 46.2 µM
- selectivity ratio [3]: 1.28
- IC50 [4]: 36.1 µM

SMILES: CC(C)(C)OC(=O)N1CCN(c2ccc3cccc(OCC(=O)NCc4ccccc4)c3n2)CC1
- IC50 (Influenza A virus [5]): 1.87 µM
- Activity (Influenza A virus [6]): >70%
- IC50 [7]: 1.93 µM
- inhibition (HEK293T): Dose-dependent effect
- selectivity ratio [1]: > 53.5
- CC50 at 48 h [2]: 1370 µM
- selectivity ratio [3]: 80.9
- Activity (Influenza A virus [8]): Active
- IC50 (HEK-293T): > 100 µM
- IC50 [4]: 16.9 µM
- Ratio IC50 (Influenza A virus [9]): 8.2

SMILES: COc1ccc(CNC(=O)COc2cccc3ccc(N4CCCC4)nc23)cc1
- CC50 at 48 h [2]: 2490 µM
- selectivity ratio [3]: 673
- Ratio IC50 [10]: 2.5
- IC50 [4]: 3.7 µM

SMILES: COc1cccc(CNC(=O)COc2cccc3ccc(N4CCCC4)nc23)c1
- CC50 at 48 h [2]: 74.3 µM
- selectivity ratio [3]: 10.7
- Ratio IC50 [10]: 2.5
- IC50 [4]: 6.93 µM

SMILES: CC(C)(C)OC(=O)N[C@@H]1CCN(c2ccc3cccc(OCC(=O)NCc4ccccc4)c3n2)C1
- IC50 (Influenza A virus [5]): 4.99 µM
- Activity (Influenza A virus [6]): >70%
- selectivity ratio [1]: 9.99
- CC50 at 48 h [2]: 58.6 µM
- selectivity ratio [3]: 1.66
- IC50 (HEK-293T): 49.9 µM
- IC50 [4]: 35.3 µM

SMILES: CCOC(=O)COc1cccc2ccc(N3CCCC3)nc12
- CC50 at 48 h [2]: 826 µM
- selectivity ratio [3]: 50.3
- IC50 [4]: 16.4 µM

SMILES: O=C(COc1cccc2ccc(N3CCCCC3)nc12)NCc1ccccc1
- CC50 at 48 h [2]: 1740 µM
- selectivity ratio [3]: 66.7
- IC50 [4]: 26.1 µM

SMILES: O=C(COc1cccc2ccc(N3CCCC3)nc12)NCc1cccc(F)c1
- CC50 at 48 h [2]: 444 µM
- selectivity ratio [3]: 0.15
- IC50 [4]: 2920 µM

SMILES: c1cc(OCCCN2CCOCC2)c2nc(N3CCCC3)ccc2c1
- IC50 (Influenza A virus [5]): 50.7 µM
- selectivity ratio [1]: > 1.97
- CC50 at 48 h [2]: 552 µM
- selectivity ratio [3]: 39.2
- IC50 (HEK-293T): > 100 µM
- IC50 [4]: 14.1 µM

SMILES: CC(C)(C)OC(=O)N[C@H]1CCN(c2ccc3cccc(OCC(=O)NCc4ccccc4)c3n2)C1
- IC50 (Influenza A virus [5]): 5.11 µM
- Activity (Influenza A virus [6]): >70%
- selectivity ratio [1]: 11.3
- CC50 at 48 h [2]: 43.8 µM
- selectivity ratio [3]: 9.59
- IC50 (HEK-293T): 58 µM
- Ratio IC50 [10]: 2.5
- IC50 [4]: 4.57 µM

SMILES: CCOc1ccccc1NC(=O)COc1cccc2ccc(N3CCCC3)nc12
- CC50 at 48 h [2]: 1040 µM
- selectivity ratio [3]: 31.5
- IC50 [4]: 33.2 µM

SMILES: O=C(COc1cccc2ccc(N3CCCC3)nc12)NCc1cccc(Cl)c1
- CC50 at 48 h [2]: 73 µM
- selectivity ratio [3]: 2.41
- IC50 [4]: 30.2 µM

SMILES: O=C(COc1cccc2ccc(N3CCCC3)nc12)NCc1ccc(F)cc1
- CC50 at 48 h [2]: 2130 µM
- selectivity ratio [3]: 483
- Ratio IC50 [10]: 2.5
- IC50 [4]: 4.41 µM

SMILES: CS(=O)(=O)c1ccc(CNC(=O)COc2cccc3ccc(N4CCCC4)nc23)cc1
- CC50 at 48 h [2]: 1360 µM
- selectivity ratio [3]: 6.14
- IC50 [4]: 221 µM

SMILES: CNc1ccc2cccc(OCC(=O)NCc3ccccc3)c2n1
- CC50 at 48 h [2]: 94.8 µM
- selectivity ratio [3]: 9.2
- IC50 [4]: 10.3 µM

SMILES: CN1CCN(c2ccc3cccc(OCC(=O)NCc4ccccc4)c3n2)CC1
- IC50 (Influenza A virus [5]): 9.87 µM
- selectivity ratio [1]: > 10.1
- CC50 at 48 h [2]: 264 µM
- selectivity ratio [3]: 13.7
- IC50 (HEK-293T): > 100 µM
- IC50 [4]: 19.3 µM

SMILES: O=C(COc1cccc2ccc(N3CCCC3)nc12)NCc1ccc(Br)cc1
- IC50 (Influenza A virus [5]): 42.3 µM
- selectivity ratio [1]: > 2.36
- IC50 (HEK-293T): > 100 µM

SMILES: CCOc1ccccc1CNC(=O)COc1cccc2ccc(N3CCCC3)nc12
- IC50 (Influenza A virus [5]): 7.46 µM
- selectivity ratio [1]: > 13.4
- CC50 at 48 h [2]: 113 µM
- selectivity ratio [3]: 2.48
- IC50 (HEK-293T): > 100 µM
- IC50 [4]: 45.7 µM

SMILES: O=C(COc1cccc2ccc(N3CCCC3)nc12)NCc1ccc(Cl)cc1
- CC50 at 48 h [2]: 245 µM
- selectivity ratio [3]: 6.26
- IC50 [4]: 39.2 µM

SMILES: O=C(COc1cccc2ccc(N3CCCC3)nc12)NCC1CC1
- CC50 at 48 h [2]: 580 µM
- selectivity ratio [3]: 20
- IC50 [4]: 29 µM

SMILES: O=C(COc1cccc2ccc(N3CCCC3)nc12)Nc1ccccc1
- CC50 at 48 h [2]: 304 µM
- selectivity ratio [3]: 18.4
- IC50 [4]: 16.5 µM

SMILES: CN(C)c1ccc2cccc(OCC(=O)NCc3ccccc3)c2n1
- IC50 (Influenza A virus [5]): 14.2 µM
- selectivity ratio [1]: > 7.02
- CC50 at 48 h [2]: 168 µM
- selectivity ratio [3]: 54.1
- IC50 (HEK-293T): > 100 µM
- Ratio IC50 [10]: 2.5
- IC50 [4]: 3.1 µM

SMILES: O=C(COc1cccc2ccc(N3CCCC3)nc12)NCc1ccc(C(F)(F)F)cc1
- IC50 (Influenza A virus [5]): 36.1 µM
- selectivity ratio [1]: > 2.77
- CC50 at 48 h [2]: 327 µM
- selectivity ratio [3]: 11.8
- IC50 (HEK-293T): > 100 µM
- IC50 [4]: 27.8 µM

SMILES: O=C(COc1cccc2ccc(N3CCCC3)nc12)NCc1ccco1
- CC50 at 48 h [2]: 249 µM
- selectivity ratio [3]: 10.9
- IC50 [4]: 22.9 µM

SMILES: c1cc(OCCCCCN2CCOCC2)c2nc(N3CCCC3)ccc2c1
- IC50 (Influenza A virus [5]): 32.4 µM
- selectivity ratio [1]: > 3.08
- CC50 at 48 h [2]: 173 µM
- selectivity ratio [3]: 5.52
- IC50 (HEK-293T): > 100 µM
- IC50 [4]: 31.3 µM
